How the values were obtained:
Format in all cases: functional
MOLT-4 = test: Growth inhibition of human MOLT4 cells at 10 uM after 48 hrs by coulter counter analysis; settings: MOLT-4, 48 h, read-out: GI
Outline: (§1)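 Single-dose NCI 60-line panel screen of test compounds. Cells grown in RPMI 1640 with 10% FBS. Compounds dissolved in DMSO, then diluted in phosphate buffer saline (final DMSO below 1%). Wells run in duplicate at 6 × 10⁴ cells/ml. Controls held PBS and DMSO at matching dilutions. Incubation 48 h at 37 °C under humidified 5% CO2. Cells diluted tenfold in saline and counted by Coulter counter. Percent growth inhibition taken from mean-graph of treated-cell growth.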

RPMI-8226 = test: Growth inhibition of human RPMI8226 cells at 10 uM after 48 hrs by coulter counter analysis; settings: RPMI-8226, 48 h, read-out: GI; outline: as §1
SR = test: Growth inhibition of human SR cells at 10 uM after 48 hrs by coulter counter analysis; settings: read-out: GI
Outline: (§2)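 Single-dose screen in the NCI 60 cell line panel. Cells grown in RPMI 1640 with 10% FBS. Compounds dissolved in DMSO and diluted in phosphate buffered saline, final DMSO under 1%. Duplicate wells seeded from culture at 6 × 10⁴ cells/ml. Incubated 48 h at 37 °C, humidified, 5% CO2. Cells diluted tenfold in saline and Coulter-counted. Percent growth inhibition computed against PBS/DMSO controls.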

A549 = test: Growth inhibition of human A549/ATCC cells at 10 uM after 48 hrs by coulter counter analysis; settings: A549, 48 h, read-out: GI; outline: as §1
NCI-H226 = test: Growth inhibition of human NCI-H226 cells at 10 uM after 48 hrs by coulter counter analysis; settings: NCI-H226, 48 h, read-out: GI; outline: as §1
NCI-H322M = test: Growth inhibition of human NCI-H322M cells at 10 uM after 48 hrs by coulter counter analysis; settings: read-out: GI; outline: as §1
NCI-H460 = test: Growth inhibition of human NCI-H460 cells at 10 uM after 48 hrs by coulter counter analysis; settings: NCI-H460, 48 h, read-out: GI; outline: as §1
NCI-H522 = test: Growth inhibition of human NCI-H522 cells at 10 uM after 48 hrs by coulter counter analysis; settings: NCI-H522, 48 h, read-out: GI; outline: as §1
COLO 205 = test: Growth inhibition of human COLO205 cells at 10 uM after 48 hrs by coulter counter analysis; settings: COLO 205, 48 h, read-out: GI; outline: as §1
HCC 2998 = test: Growth inhibition of human HCC2998 cells at 10 uM after 48 hrs by coulter counter analysis; settings: HCC 2998, 48 h, read-out: GI; outline: as §1
HCT-116 = test: Growth inhibition of human HCT116 cells at 10 uM after 48 hrs by coulter counter analysis; settings: HCT-116, 48 h, read-out: GI; outline: as §1
HCT-15 = test: Growth inhibition of human HCT15 cells at 10 uM after 48 hrs by coulter counter analysis; settings: HCT-15, 48 h, read-out: GI; outline: as §1
HT-29 = test: Growth inhibition of human HT-29 cells at 10 uM after 48 hrs by coulter counter analysis; settings: HT-29, 48 h, read-out: GI; outline: as §1
KM12 = test: Growth inhibition of human KM12 cells at 10 uM after 48 hrs by coulter counter analysis; settings: KM12, 48 h, read-out: GI; outline: as §1
SW-620 = test: Growth inhibition of human SW620 cells at 10 uM after 48 hrs by coulter counter analysis; settings: SW-620, 48 h, read-out: GI; outline: as §2
SF-268 = test: Growth inhibition of human SF268 cells at 10 uM after 48 hrs by coulter counter analysis; settings: SF-268, 48 h, read-out: GI; outline: as §1
SF-539 = test: Growth inhibition of human SF539 cells at 10 uM after 48 hrs by coulter counter analysis; settings: SF-539, 48 h, read-out: GI; outline: as §1
SNB-75 = test: Growth inhibition of human SNB75 cells at 10 uM after 48 hrs by coulter counter analysis; settings: SNB-75, 48 h, read-out: GI; outline: as §2
LOX IMVI = test: Growth inhibition of human LOXIMVI cells at 10 uM after 48 hrs by coulter counter analysis; settings: read-out: GI; outline: as §1
M14 = test: Growth inhibition of human M14 cells at 10 uM after 48 hrs by coulter counter analysis; settings: M14, 48 h, read-out: GI; outline: as §1
MDA-MB-435 = test: Growth inhibition of human MDA-MB-435 cells at 10 uM after 48 hrs by coulter counter analysis; settings: MDA-MB-435, 48 h, read-out: GI; outline: as §1
SK-MEL-28 = test: Growth inhibition of human SK-MEL-28 cells at 10 uM after 48 hrs by coulter counter analysis; settings: SK-MEL-28, 48 h, read-out: GI; outline: as §1
SK-MEL-5 = test: Growth inhibition of human SK-MEL-5 cells at 10 uM after 48 hrs by coulter counter analysis; settings: SK-MEL-5, 48 h, read-out: GI; outline: as §1
IGROV-1 = test: Growth inhibition of human IGROV1 cells at 10 uM after 48 hrs by coulter counter analysis; settings: IGROV-1, 48 h, read-out: GI; outline: as §1
OVCAR-4 = test: Growth inhibition of human OVCAR4 cells at 10 uM after 48 hrs by coulter counter analysis; settings: OVCAR-4, 48 h, read-out: GI; outline: as §1
[1] = Growth inhibition of human NCI-ADR-RES cells at 10 uM after 48 hrs by coulter counter analysis; settings: read-out: GI; outline: as §1
786-0 = test: Growth inhibition of human 786-0 cells at 10 uM after 48 hrs by coulter counter analysis; settings: 786-0, 48 h, read-out: GI; outline: as §1
ACHN = test: Growth inhibition of human ACHN cells at 10 uM after 48 hrs by coulter counter analysis; settings: read-out: GI; outline: as §1
CAKI-1 = test: Growth inhibition of human Caki1 cells at 10 uM after 48 hrs by coulter counter analysis; settings: CAKI-1, 48 h, read-out: GI; outline: as §1
RXF 393 = test: Growth inhibition of human RXF393 cells at 10 uM after 48 hrs by coulter counter analysis; settings: RXF 393, 48 h, read-out: GI; outline: as §1
PC-3 = test: Growth inhibition of human PC3 cells at 10 uM after 48 hrs by coulter counter analysis; settings: PC-3, 48 h, read-out: GI; outline: as §1
DU-145 = test: Growth inhibition of human DU145 cells at 10 uM after 48 hrs by coulter counter analysis; settings: DU-145, 48 h, read-out: GI; outline: as §1
MCF7 = test: Growth inhibition of human MCF7 cells at 10 uM after 48 hrs by coulter counter analysis; settings: MCF7, 48 h, read-out: GI; outline: as §1
MDA-MB-231 = test: Growth inhibition of human MDA-MB-231 cells at 10 uM after 48 hrs by coulter counter analysis; settings: MDA-MB-231, 48 h, read-out: GI; outline: as §1
[2] = Growth inhibition of human Hs 578T cells at 10 uM after 48 hrs by coulter counter analysis; settings: read-out: GI; outline: as §1
CCRF-CEM = test: Growth inhibition of human CCRF-CEM cells at 10 uM after 48 hrs by coulter counter analysis; settings: read-out: GI; outline: as §1

| SMILES | inhibition of growth at 10 µM (MOLT-4) | inhibition of growth at 10 µM (RPMI-8226) | inhibition of growth at 10 µM (SR) | inhibition of growth at 10 µM (A549) | inhibition of growth at 10 µM (NCI-H226) | inhibition of growth at 10 µM (NCI-H322M) | inhibition of growth at 10 µM (NCI-H460) | inhibition of growth at 10 µM (NCI-H522) | inhibition of growth at 10 µM (COLO 205) | inhibition of growth at 10 µM (HCC 2998) | inhibition of growth at 10 µM (HCT-116) | inhibition of growth at 10 µM (HCT-15) | inhibition of growth at 10 µM (HT-29) | inhibition of growth at 10 µM (KM12) | inhibition of growth at 10 µM (SW-620) | inhibition of growth at 10 µM (SF-268) | inhibition of growth at 10 µM (SF-539) | inhibition of growth at 10 µM (SNB-75) | inhibition of growth at 10 µM (LOX IMVI) | inhibition of growth at 10 µM (M14) | other results |
| --- | --- | --- | --- | --- | --- | --- | --- | --- | --- | --- | --- | --- | --- | --- | --- | --- | --- | --- | --- | --- | --- |
| CCOC(=O)c1sc(NC(=O)C(C)N2CCOCC2)nc1C (stereo not drawn) | < 10% | < 10% | < 10% | < 10% | < 10% | < 10% | < 10% | < 10% | < 10% | < 10% | < 10% | < 10% | < 10% | < 10% | < 10% | < 10% | < 10% | 24.4% | < 10% | < 10% | inhibition of growth at 10 µM (MDA-MB-435): < 10%; inhibition of growth at 10 µM (SK-MEL-28): < 10%; inhibition of growth at 10 µM (SK-MEL-5): < 10%; inhibition of growth at 10 µM (IGROV-1): < 10%; inhibition of growth at 10 µM (OVCAR-4): < 10%; inhibition of growth at 10 µM [1]: < 10%; inhibition of growth at 10 µM (786-0): < 10%; inhibition of growth at 10 µM (ACHN): < 10%; inhibition of growth at 10 µM (CAKI-1): < 10%; inhibition of growth at 10 µM (RXF 393): < 10%; inhibition of growth at 10 µM (PC-3): < 10%; inhibition of growth at 10 µM (DU-145): < 10%; inhibition of growth at 10 µM (MCF7): < 10%; inhibition of growth at 10 µM (MDA-MB-231): < 10%; inhibition of growth at 10 µM [2]: < 10%; inhibition of growth at 10 µM (CCRF-CEM): < 10% |
| O=C(CN1CCN(c2ccccc2)CC1)Nc1nc(-c2ccccc2)cs1 | 31.3% | 25% | < 10% | 17.6% | 19.1% | 11.3% | 25% | 29.7% | 12.4% | < 10% | 17.7% | 54.6% | 23.8% | < 10% | < 10% | < 10% | < 10% | 29.7% | 11.5% | 13.6% | inhibition of growth at 10 µM (MDA-MB-435): < 10%; inhibition of growth at 10 µM (SK-MEL-28): < 10%; inhibition of growth at 10 µM (SK-MEL-5): 31.9%; inhibition of growth at 10 µM (IGROV-1): 26.5%; inhibition of growth at 10 µM (OVCAR-4): < 10%; inhibition of growth at 10 µM [1]: 23%; inhibition of growth at 10 µM (786-0): < 10%; inhibition of growth at 10 µM (ACHN): 16.2%; inhibition of growth at 10 µM (CAKI-1): 36.6%; inhibition of growth at 10 µM (RXF 393): < 10%; inhibition of growth at 10 µM (PC-3): 26.3%; inhibition of growth at 10 µM (DU-145): < 10%; inhibition of growth at 10 µM (MCF7): 19.3%; inhibition of growth at 10 µM (MDA-MB-231): 29.2%; inhibition of growth at 10 µM [2]: < 10%; inhibition of growth at 10 µM (CCRF-CEM): 22.7% |
| Cc1csc(NC(=O)C(C)N2CCN(c3ccccc3)CC2)n1 (stereo not drawn) | < 10% | < 10% | < 10% | < 10% | 11.7% | < 10% | < 10% | < 10% | < 10% | < 10% | < 10% | < 10% | < 10% | < 10% | < 10% | < 10% | < 10% | 24% | < 10% | < 10% | inhibition of growth at 10 µM (MDA-MB-435): < 10%; inhibition of growth at 10 µM (SK-MEL-28): < 10%; inhibition of growth at 10 µM (SK-MEL-5): < 10%; inhibition of growth at 10 µM (IGROV-1): < 10%; inhibition of growth at 10 µM (OVCAR-4): < 10%; inhibition of growth at 10 µM [1]: < 10%; inhibition of growth at 10 µM (786-0): < 10%; inhibition of growth at 10 µM (ACHN): < 10%; inhibition of growth at 10 µM (CAKI-1): < 10%; inhibition of growth at 10 µM (RXF 393): < 10%; inhibition of growth at 10 µM (PC-3): < 10%; inhibition of growth at 10 µM (DU-145): < 10%; inhibition of growth at 10 µM (MCF7): < 10%; inhibition of growth at 10 µM (MDA-MB-231): < 10%; inhibition of growth at 10 µM [2]: < 10%; inhibition of growth at 10 µM (CCRF-CEM): < 10% |

Source: ChEMBL document CHEMBL2040727, “Substituted thiazoles VI. Synthesis and antitumor activity of new 2-acetamido- and 2 or 3-propanamido-thiazole analogs” (2012)
